Experiment: Toxicity liver stage against HepG2, at 10uM
Assay type: cell-based
Set-up: test concentration 10 uM, cell line HepG2-A16-CD81EGFP
Conditions: human, HepG2-A16-CD81EGFP cells; read-out: INHIBITION
How it was run: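 Uninfected HepG2-A16-CD81EGFP cells, 3 × 10^3 per well, 1536-well, plated on prespotted compound at 10 μM final, parasite-free screening media added to match infected plates; puromycin 10 μM positive, DMSO 0.5% negative; run in parallel with 48 h PbLuc assay at 37 °C, 5% CO2; viability by CellTiter-Glo luminescence, normalized to controls.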

Cc1ccc(C(=O)NCCCN2CCOCC2)c(Cl)c1
cytotoxicity at 10 µM: -12.5%

O=C(NCCN1CCOCC1)N1CCN(c2ccccc2)CC1
cytotoxicity at 10 µM: 8.84%

COC(=O)[C@H]1CN(C(C)=O)CCN1C(C)=O
cytotoxicity at 10 µM: -3.31%

CC(=O)NC[C@H]1COCc2nc3cc(S(C)(=O)=O)ccc3n21
cytotoxicity at 10 µM: 0.722%

O=C(NCc1ccccc1)[C@@H]1Cc2[nH]cnc2CN1CC1CC1
cytotoxicity at 10 µM: 3.17%

CN1CCN(C(=O)c2cc3sccc3n2Cc2ccccc2F)CC1
cytotoxicity at 10 µM: 1.94%

O=C1CCC(c2ccc(Cl)cc2)=NN1CN1CCCCCC1
cytotoxicity at 10 µM: 35.7%

COCc1ncn2c1CN(S(=O)(=O)c1cccc(F)c1)CC2
cytotoxicity at 10 µM: 4.06%

Cc1noc(C)c1CN1CC2(CCN(C(=O)c3ccc[nH]3)C2)CC1=O (stereo not given)
cytotoxicity at 10 µM: 6.27%

CN(Cc1cn2c(n1)CN(C(=O)c1cccnc1)CC2)Cc1ccco1
cytotoxicity at 10 µM: -2.19%

O=C(NCCCN1CCCC1=O)c1nc(-c2ccc3[nH]ccc3c2)no1
cytotoxicity at 10 µM: -3.43%

CCC(=O)N1CCC2(COCc3c(C)nc(N(C)C)nc32)C1 (stereo not given)
cytotoxicity at 10 µM: -31.5%

Fc1cnc(N2CCC3(COCc4cnc(NCC5CC5)nc43)C2)nc1 (stereo not given)
cytotoxicity at 10 µM: -4.43%

O=C1CCC2(CCCN(c3ncc(F)cn3)CC2)N1CC1CC1 (stereo not given)
cytotoxicity at 10 µM: -0.291%

O=c1[nH]cc(N2CCOCC2)c(=O)[nH]1
cytotoxicity at 10 µM: 6.36%

COCC(=O)N1CCCC(c2csc(NC(C)=O)n2)C1 (stereo not given)
cytotoxicity at 10 µM: -17.2%

CN1CCNC(Cc2ccc(-c3cccs3)cc2)C1=O (stereo not given)
cytotoxicity at 10 µM: -29.3%

CC(=O)N1CCC(c2ccnc(Nc3ccc(C)cn3)n2)C1 (stereo not given)
cytotoxicity at 10 µM: -16.7%

Cc1cc(CN2CCN(C(C)C(=O)NCc3cccs3)CC2)no1 (stereo not given)
cytotoxicity at 10 µM: -0.335%

Cc1cccc2nc(CN3CCC(N4CCN(C)C4=O)CC3)cn12
cytotoxicity at 10 µM: -0.337%

Cc1nc2cc(=O)[nH]n2c(C)c1CNC(=O)C(C)(C)c1ccccc1
cytotoxicity at 10 µM: 1.1%

Cc1ccc(CN(C(=O)NCC2CCCO2)C2CC2)o1 (stereo not given)
cytotoxicity at 10 µM: -151%

O=C(CCC(=O)N1CCOCC1c1ccccc1)c1cccs1 (stereo not given)
cytotoxicity at 10 µM: -1.26%

Cc1ccccc1C(=O)NCCC(=O)NS(=O)(=O)c1cccnc1
cytotoxicity at 10 µM: -11.6%

CCc1n[nH]c(NC(=O)c2ccc(Cl)cn2)c1Br
cytotoxicity at 10 µM: -5.37%

CCCN(Cc1ccccc1O)S(=O)(=O)N(C)CC
cytotoxicity at 10 µM: 10.2%

O=C(NCCOc1ccc(Cl)cn1)NCCc1ccccn1
cytotoxicity at 10 µM: 7.95%

Cc1nn(C)c(C)c1C1CCCN1CCCC#N (stereo not given)
cytotoxicity at 10 µM: -0.699%

COCCC(=O)N1CCC(Nc2ncc(Br)cn2)CC1
cytotoxicity at 10 µM: -2.46%

NC(=O)N1CCCC1COC(=O)c1ccc(F)cc1Br (stereo not given)
cytotoxicity at 10 µM: 0.616%

O=C(NCC(O)c1ccc(F)cc1F)c1ccccc1F (stereo not given)
cytotoxicity at 10 µM: 13.9%

CC(=O)c1ccc(NC(=O)NC(C)c2ccc3c(c2)CC(=O)N3)cc1 (stereo not given)
cytotoxicity at 10 µM: -8.03%

CCc1ncncc1C(=O)NCCNC(=O)c1ccc(C)c(F)c1
cytotoxicity at 10 µM: 7.67%

O=C(C1CC1)N1CCN(C(=O)C2CC(=O)N(c3ccccc3Br)C2)CC1 (stereo not given)
cytotoxicity at 10 µM: 12.8%

Cc1cnc(NC(=O)N2CCC(N3CCCCC3=O)CC2)s1
cytotoxicity at 10 µM: -0.772%

Cc1csc(NC(=O)CN2CCc3nn(C)c(=O)cc3C2)n1
cytotoxicity at 10 µM: -0.995%

NC(=O)CSc1ccccc1NC(=O)CC1C=CCC1 (stereo not given)
cytotoxicity at 10 µM: -131%

CC(C)(C)CC(=O)Nc1ccccc1SCC(N)=O
cytotoxicity at 10 µM: -138%

Cc1cc(C)c2c(c1)C(NC(=O)CSCc1ccncc1)CCO2 (stereo not given)
cytotoxicity at 10 µM: 4.17%

Cc1ccccc1OCCN1CCCC1CS(N)(=O)=O (stereo not given)
cytotoxicity at 10 µM: 18.3%

COc1c(Br)cccc1CCNC(=O)c1ncoc1C
cytotoxicity at 10 µM: 3.39%

OCCCNC1CCc2cc3c(cc21)OCCO3 (stereo not given)
cytotoxicity at 10 µM: -5.93%

Cc1nc(NC(=O)C2CCCN(C(=O)C3CC3)C2)sc1C (stereo not given)
cytotoxicity at 10 µM: 3.71%

Cc1cc(C)cc(OCC(=O)N2CCCC2)c1
cytotoxicity at 10 µM: 5.04%

Cc1ncc(COc2ccc(N(C)S(C)(=O)=O)cc2)s1
cytotoxicity at 10 µM: 5.89%

O=C(Nc1cc(-n2cccc2)ccc1F)N1CCCC1
cytotoxicity at 10 µM: -4.22%

CN(C)CCN(C)C(=O)Nc1cc(F)cc(N2CCCC2)c1
cytotoxicity at 10 µM: -2.22%

CC(=O)NS(=O)(=O)c1ccc2c(c1)N(C)CCC2
cytotoxicity at 10 µM: -0.89%

c1csc(CNc2ccccc2Cn2cncn2)c1
cytotoxicity at 10 µM: 11.5%

O=C(Cc1ccc(Cl)cc1)N1CCC(O)(C(F)(F)F)C1 (stereo not given)
cytotoxicity at 10 µM: -12.3%

O=C(NCCc1nnc2n1CCCCC2)N1CCC2(CCCC2)CC1
cytotoxicity at 10 µM: -7.94%

O=C(c1cn(-c2ccccc2Cl)nn1)N1CCCSCC1
cytotoxicity at 10 µM: -4.26%

CC(C)Oc1ccc(CSc2nnc(CN3CCCC3=O)o2)cc1
cytotoxicity at 10 µM: -1.71%

CCNC(=O)N1CCCCC1CCNS(C)(=O)=O (stereo not given)
cytotoxicity at 10 µM: -7.71%

CCCN1CCN(Cc2nccn2CC)C(C)C1 (stereo not given)
cytotoxicity at 10 µM: 8.14%

Cn1nccc1-c1ncc(-c2cc(C(=O)O)n(CC3CC3)c2)cn1
cytotoxicity at 10 µM: 1.55%

CN1CCN(Cc2cnn(-c3ccccc3Cl)c2)[C@H]2CS(=O)(=O)C[C@H]21
cytotoxicity at 10 µM: 6.19%

Oc1ccccc1-c1cc(-c2nc(C3CC3)n[nH]2)[nH]n1
cytotoxicity at 10 µM: 0.45%

CCc1nnc(CNC(=O)CCC2CCCN(C)C2)s1 (stereo not given)
cytotoxicity at 10 µM: -148%

CCCc1cc(C(=O)N2Cc3ccccc3C2)[nH]n1
cytotoxicity at 10 µM: 2.02%

Cc1nc(C2CCNCC2)cc(N2CCOc3ccccc3C2)n1
cytotoxicity at 10 µM: -2.3%

COc1cc(-c2nc3c([nH]2)CCCNC3=O)ccc1O
cytotoxicity at 10 µM: 16.9%

CCn1c(CN2CCCC2)nnc1C1CCN(Cc2cc(C)no2)CC1
cytotoxicity at 10 µM: 3.6%

CCc1cc(N2CCC(F)(F)CC2)n2nc(C)c(C)c2n1
cytotoxicity at 10 µM: -6.42%

Cc1[nH]nc(CCC(=O)NCC2CCN(C3CCCCC3)C2)c1C (stereo not given)
cytotoxicity at 10 µM: -5.08%

CCc1cnc(NCC(c2ccncc2)N2CCOCC2)nc1 (stereo not given)
cytotoxicity at 10 µM: 8.71%

O=c1cc(N2CCCCC2)cnn1CCCn1cccn1
cytotoxicity at 10 µM: -48.9%

COc1cccc(CN2CCC(O)(c3ccc(C)cn3)CC2)c1OC
cytotoxicity at 10 µM: -107%

CCCn1cc(NC(=O)c2cccc(CN3CC=CC3)c2)nn1
cytotoxicity at 10 µM: -147%

CCC(=O)N1CCc2[nH]cnc2C12CCN(C1CCOCC1)CC2
cytotoxicity at 10 µM: -6.47%

CC(C)c1ccc(CN2CCCC3(CC2)CN(C)C(=O)O3)cc1 (stereo not given)
cytotoxicity at 10 µM: -3.44%

CNC(=O)c1cc(-n2ccnc2-c2cnc(N(C)C)nc2)ccc1OC
cytotoxicity at 10 µM: -6.91%

CC(=O)N[C@@H](CC(C)C)C(=O)N1CCC(n2cc(CC(C)C)nn2)CC1
cytotoxicity at 10 µM: -10.8%

CCc1nc(N)nc(N2CCCC3(CCN(C)CC3)CC2)c1C
cytotoxicity at 10 µM: -179%

CCO[C@H]1COC[C@@H]1NC(=O)c1c[nH]nc1C1CCCCC1
cytotoxicity at 10 µM: -3.13%

Cc1cn2cc(-c3nc4c([nH]3)CCCNC4=O)nc2s1
cytotoxicity at 10 µM: 5.48%

Cc1ccc2cc(CN(C)Cc3nccs3)c(=O)[nH]c2c1
cytotoxicity at 10 µM: 2.91%

CCc1cnc(NCCCN2CCC(O)CC2)nc1
cytotoxicity at 10 µM: 3.44%

CC(C)C[C@H](NC(=O)c1cc(-c2cccn2C)n[nH]1)C(N)=O
cytotoxicity at 10 µM: 3.7%

CC(C)N(C)CC(=O)N(C)C(c1cccc(F)c1)c1ccccn1 (stereo not given)
cytotoxicity at 10 µM: -6.14%

CN(Cc1ccccc1C#N)C1CCN(CCc2ccccn2)CC1
cytotoxicity at 10 µM: -6.55%

Cc1noc(C)c1CN(C)CC(c1cccs1)N1CCOCC1 (stereo not given)
cytotoxicity at 10 µM: -4.98%

Cc1nn(CC(C)C)c(N(C)C)c1CNCc1ccc(CO)c(F)c1
cytotoxicity at 10 µM: -14.4%

c1cnnc(N2CCCC2CNCc2cscn2)c1 (stereo not given)
cytotoxicity at 10 µM: -5.78%

CCC(C)NC(=O)CS(=O)(=O)Cc1cc(Cl)c2c(c1)OCCCO2 (stereo not given)
cytotoxicity at 10 µM: 2.19%

O=C(Cc1ccc2c(c1)OCCO2)NC1CCCCC1
cytotoxicity at 10 µM: -12.3%

CCc1noc(C(C)N2CCN(CC)CC2)n1 (stereo not given)
cytotoxicity at 10 µM: -6.01%

Cc1nn(C)c(N(C)C)c1CNCc1ccc(Cn2cncn2)cc1
cytotoxicity at 10 µM: -6.94%

O=C(NCCc1cccs1)NCC(O)c1cccc(F)c1 (stereo not given)
cytotoxicity at 10 µM: -4.07%

O=C(NCc1nncn1-c1ccccc1)C1CCCCC1
cytotoxicity at 10 µM: -22.1%

CN(C)c1ncccc1CNS(=O)(=O)c1ccc(F)cc1F
cytotoxicity at 10 µM: -3%

CCc1nc(C2CCCN2C(=O)CCCn2cncn2)no1 (stereo not given)
cytotoxicity at 10 µM: -11.4%

CCc1ccsc1C(=O)N1CCN(CC(N)=O)CC1
cytotoxicity at 10 µM: -1.1%

Cc1nc(CN(C)C2CCN(Cc3nnc(C4CC4)o3)C2)no1 (stereo not given)
cytotoxicity at 10 µM: -5%

CN(Cc1ccco1)C(=O)CN1CCOC(Cn2cccn2)C1 (stereo not given)
cytotoxicity at 10 µM: -9.91%

FC(F)CN1CCOC(Cn2cccn2)C1 (stereo not given)
cytotoxicity at 10 µM: -9.94%

Cc1cc(C)n(C2CCCN(C(=O)c3cc(C(N)=O)cs3)C2)n1 (stereo not given)
cytotoxicity at 10 µM: -11.4%

Cc1nn(C)c(C)c1C1CCCN1Cc1nc2ccccc2n1C (stereo not given)
cytotoxicity at 10 µM: -14.4%

CCc1n[nH]c(C2CN(C(=O)c3ccc4c(c3)COC4)CCO2)n1 (stereo not given)
cytotoxicity at 10 µM: -1.63%

O=C(NCCC(=O)N1CCCc2ccccc21)c1c(F)cccc1F
cytotoxicity at 10 µM: -14.5%

CCCc1ccc(C(=O)N2CCn3c(nnc3C(C)C)C2)cc1
cytotoxicity at 10 µM: 9.83%

CCc1nnsc1C(=O)N1CCCN(Cc2cnn(CC)c2)CC1
cytotoxicity at 10 µM: -1.76%

O=C(c1c[nH]cn1)N1CCCn2c(CN3CCCCC3)nnc2C1
cytotoxicity at 10 µM: -3.03%

COCCN1CCC2(COCCN(C(=O)Cc3cccs3)C2)C1 (stereo not given)
cytotoxicity at 10 µM: 4.29%

CN1CCN(C(=O)CCc2ccccc2)Cc2cccnc21
cytotoxicity at 10 µM: -1.04%

O=C1COC2(CCN(Cc3ccncc3)CC2)CN1
cytotoxicity at 10 µM: -1.81%

O=C(Nc1cccnc1)[C@H]1COC[C@H]2CN(C3CCCC3)C[C@H]21
cytotoxicity at 10 µM: -20.1%

Fc1ccc(CN2CCn3cc(Cn4cccn4)nc3C2)cc1
cytotoxicity at 10 µM: 0.864%

c1ccc(C[C@H]2CN(C3CCOCC3)CC[C@H]2OCC2CC2)cc1
cytotoxicity at 10 µM: 0.994%

CCCS(=O)(=O)N1Cc2nccn2CC(CN(C)C)C1 (stereo not given)
cytotoxicity at 10 µM: -106%

Cc1nn(C)c(N(C)C)c1CNCC(O)COc1ccccc1 (stereo not given)
cytotoxicity at 10 µM: -0.0582%

Cc1nc(CN2C(=O)CC[C@@H]3[C@H]2CCN3C2CCOC2)cs1 (stereo not given in full)
cytotoxicity at 10 µM: -141%

O=C(O)c1cc(C=Cc2ccc3ccccc3c2)ncn1
cytotoxicity at 10 µM: -13.6%

CCN(CCSc1ccccc1)C(=O)c1cn(C2CCC(N)CC2)nn1 (stereo not given)
cytotoxicity at 10 µM: -2.93%

CN1C(=O)[C@@H]2CC[C@H]1CN(C(=O)Nc1ccccc1C(F)(F)F)C2
cytotoxicity at 10 µM: -2.53%

Reference: ChEMBL document CHEMBL4513216, “Probing the Open Global Health Chemical Diversity Library for Multistage-Active Starting Points for Next-Generation Antimalarials” (ACS Infect Dis, 2020)
